In ChEMBL document CHEMBL4138173, “Molecular docking, design, synthesis and antifungal activity study of novel triazole derivatives” (2018):
In brackets after ≈: the same amount, converted by molar mass. Activity calls are given as the source filed them. The calls are words filed in the database; no cut-off is given here.

Columns and labels:
Cryptococcus neoformans = assay: Antifungal activity against Cryptococcus neoformans after 72 hrs; assay type: functional
Method in brief: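 NCCLS-based broth dilution against C. neoformans. Test agents were in DMSO in growth medium, inoculated and held at 35 °C, and MIC80 was read at 72 h. MIC80 is the first well with roughly 80% less growth than the drug-free well. Each value averages three replicate tests.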

Aspergillus fumigatus = assay: Antifungal activity against Aspergillus fumigatus after 5 to 7 days; assay type: functional
Method in brief: (§1)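 Filamentous fungi were tested by broth dilution following NCCLS recommendations. Compounds were dissolved in DMSO in growth medium, inoculated and incubated at 35 °C, with MIC80 read after 5–7 days. MIC80 is the first well with approximately 80% growth reduction relative to the drug-free well. Results are the mean of three replicates.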

Candida albicans [1] = assay: Antifungal activity against Candida albicans SC5314 after 24 hrs; assay type: functional; details: SC5314, 24 h
Method in brief: (§2)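 Broth dilution MIC per NCCLS recommendations. Compounds were dissolved in DMSO in growth medium, then inoculated and incubated at 35 °C, with growth read at 24 h for C. albicans. MIC80 is the first well showing about 80% growth reduction versus the drug-free well. Values are the mean of three replicate tests.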

Trichophyton rubrum = assay: Antifungal activity against Trichophyton rubrum after 5 to 7 days; assay type: functional
Method in brief: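 Broth dilution per NCCLS recommendations against an ATCC strain; compounds dissolved in DMSO in growth medium; incubated at 35 °C. MIC80 is the first well with about 80% growth reduction versus the drug-free well, read at 5–7 days for filamentous fungi. Values are the mean of three replicate tests.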

Nakaseomyces glabratus = assay: Antifungal activity against Candida glabrata after 5 to 7 days; assay type: functional
Nannizzia gypsea = assay: Antifungal activity against Microsporum gypseum after 5 to 7 days; assay type: functional; method in brief: as §1
Candida albicans [2] = assay: Antifungal activity against Candida albicans SCY0109 after 24 hrs; assay type: functional; details: SCY0109, 24 h; method in brief: as §2
Candida albicans [3] = assay: Antifungal activity against Candida albicans SC5314 infected in ICR mouse assessed as increase in host survival at 1 mg/kg, po qd for 7 days starting from 2 hrs post infection measured up to 20 days; assay type: functional, organism-based
Method in brief: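 Male ICR mice (18–22 g, ten per group) were immunosuppressed with intraperitoneal cyclophosphamide 100 mg/kg once daily for 3 days. They were then infected with 0.4 ml of […] C. albicans SC5314. Oral dosing in 0.5% carboxymethylcellulose suspension began 2 h post-infection, with vehicle-only controls. Read-out was mean survival days over 20 days.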

Candida tropicalis = assay: Antifungal activity against Candida tropicalis after 24 hrs; assay type: functional
Method in brief: (§3)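 MIC measured by broth dilution per NCCLS recommendations. Compounds were dissolved in DMSO in growth medium, inoculated and incubated at 35 °C. MIC80 is the first well with approximately 80% lower growth than the drug-free well. Values are the mean of three replicate tests.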

Candida parapsilosis = assay: Antifungal activity against Candida parapsilosis after 5 to 7 days; assay type: functional; details: Lodderomyces parapsilosis
Pichia kudriavzevii = assay: Antifungal activity against Candida krusei after 5 to 7 days; assay type: functional; method in brief: as §3

Structure (SMILES)	MIC80 (Cryptococcus neoformans) [µg/mL]	MIC80 (Aspergillus fumigatus) [µg/mL]	MIC80 (Candida albicans [1]) [µg/mL]	other results
C[C@@H](n1cc(-c2ccc(Br)cc2)nn1)[C@](O)(Cn1cncn1)c1ccc(F)cc1F	0.25 (≈ 0.526 µM)	> 64	0.25 (≈ 0.526 µM)	–
C[C@@H](N1CCCC1)[C@](O)(Cn1cncn1)c1ccc(F)cc1F	0.125 (≈ 0.388 µM)	1 (≈ 3.1 µM)	0.125 (≈ 0.388 µM)	–
C[C@@H](n1cc(-c2ccccc2Cl)nn1)[C@](O)(Cn1cncn1)c1ccc(F)cc1F	0.0156 (≈ 0.0362 µM)	16 (≈ 37.1 µM)	0.0156 (≈ 0.0362 µM)	–
C[C@@H](NCc1ccccc1)[C@](O)(Cn1cncn1)c1ccc(F)cc1F	0.125 (≈ 0.349 µM)	1 (≈ 2.79 µM)	0.0312 (≈ 0.0872 µM)	–
C[C@@H](N(Cc1ccc(Cl)cc1)C1CC1)[C@](O)(Cn1cncn1)c1ccc(F)cc1F	4 (≈ 9.24 µM)	> 64	8 (≈ 18.5 µM)	–
C[C@@H](N=[N+]=[N-])[C@](O)(Cn1cncn1)c1ccc(F)cc1F	0.0625 (≈ 0.212 µM)	8 (≈ 27.2 µM)	0.0156 (≈ 0.053 µM)	–
C[C@@H](NCC1CC1)[C@](O)(Cn1cncn1)c1ccc(F)cc1F	0.125 (≈ 0.388 µM)	8 (≈ 24.8 µM)	0.125 (≈ 0.388 µM)	–
CCCCc1ccc(-c2cn([C@H](C)[C@](O)(Cn3cncn3)c3ccc(F)cc3F)nn2)cc1	8 (≈ 17.7 µM)	> 64	4 (≈ 8.84 µM)	–
C[C@@H](n1cc(-c2ccc(N)cc2)nn1)[C@](O)(Cn1cncn1)c1ccc(F)cc1F	0.5 (≈ 1.22 µM)	> 64	0.5 (≈ 1.22 µM)	–
C[C@@H](n1cc(-c2cccc(F)c2)nn1)[C@](O)(Cn1cncn1)c1ccc(F)cc1F	0.0625 (≈ 0.151 µM)	> 64	0.25 (≈ 0.603 µM)	–
COCCCN[C@H](C)[C@](O)(Cn1cncn1)c1ccc(F)cc1F	0.5 (≈ 1.47 µM)	2 (≈ 5.88 µM)	0.25 (≈ 0.734 µM)	–
C[C@@H](n1cc(-c2ccc(Cl)cc2)nn1)[C@](O)(Cn1cncn1)c1ccc(F)cc1F	0.0156 (≈ 0.0362 µM)	32 (≈ 74.3 µM)	0.125 (≈ 0.29 µM)	–
C[C@@H](N(C)C1CC1)[C@](O)(Cn1cncn1)c1ccc(F)cc1F	0.125 (≈ 0.388 µM)	8 (≈ 24.8 µM)	0.125 (≈ 0.388 µM)	–
COc1ccc(-c2cn([C@H](C)[C@](O)(Cn3cncn3)c3ccc(F)cc3F)nn2)cc1	0.0625 (≈ 0.147 µM)	> 64	0.125 (≈ 0.293 µM)	–
CCCCN[C@H](C)[C@](O)(Cn1cncn1)c1ccc(F)cc1F	0.125 (≈ 0.385 µM)	8 (≈ 24.7 µM)	0.125 (≈ 0.385 µM)	–
CC(C)N[C@H](C)[C@](O)(Cn1cncn1)c1ccc(F)cc1F	0.25 (≈ 0.806 µM)	16 (≈ 51.6 µM)	0.25 (≈ 0.806 µM)	–
C[C@@H](N1CCOCC1)[C@](O)(Cn1cncn1)c1ccc(F)cc1F	0.0156 (≈ 0.0461 µM)	0.125 (≈ 0.369 µM)	0.0312 (≈ 0.0924 µM)	MIC80 (Trichophyton rubrum): 0.0625 µg/mL (≈ 0.185 µM); MIC80 (Nakaseomyces glabratus): 0.0312 µg/mL (≈ 0.0924 µM); MIC80 (Nannizzia gypsea): 0.0625 µg/mL (≈ 0.185 µM); MIC80 (Candida albicans [2]): 0.0156 µg/mL (≈ 0.0461 µM); Activity (Candida albicans [3]): Active; MIC80 (Candida tropicalis): 0.5 µg/mL (≈ 1.48 µM); MIC80 (Candida parapsilosis): 0.0625 µg/mL (≈ 0.185 µM); MIC80 (Pichia kudriavzevii): 0.5 µg/mL (≈ 1.48 µM)
CCc1ccc(-c2cn([C@H](C)[C@](O)(Cn3cncn3)c3ccc(F)cc3F)nn2)cc1	0.5 (≈ 1.18 µM)	> 64	0.5 (≈ 1.18 µM)	–
CCN(C1CC1)[C@H](C)[C@](O)(Cn1cncn1)c1ccc(F)cc1F	1 (≈ 2.97 µM)	> 64	1 (≈ 2.97 µM)	–
CCCN(C1CC1)[C@H](C)[C@](O)(Cn1cncn1)c1ccc(F)cc1F	2 (≈ 5.71 µM)	8 (≈ 22.8 µM)	1 (≈ 2.85 µM)	–
C[C@@H](N(Cc1ccccc1)C1CC1)[C@](O)(Cn1cncn1)c1ccc(F)cc1F	8 (≈ 20.1 µM)	8 (≈ 20.1 µM)	8 (≈ 20.1 µM)	–
CCC(C)N[C@H](C)[C@](O)(Cn1cncn1)c1ccc(F)cc1F (stereo not given in full)	0.125 (≈ 0.385 µM)	4 (≈ 12.3 µM)	0.125 (≈ 0.385 µM)	–
C[C@@H](n1cc(-c2cccnc2)nn1)[C@](O)(Cn1cncn1)c1ccc(F)cc1F	1 (≈ 2.52 µM)	> 64	0.5 (≈ 1.26 µM)	–

Structure (SMILES)	MIC80 (Cryptococcus neoformans) [µg/mL]	MIC80 (Aspergillus fumigatus) [µg/mL]	MIC80 (Candida albicans [1]) [µg/mL]	other results
C[C@@H](n1cc(C2CC2)nn1)[C@](O)(Cn1cncn1)c1ccc(F)cc1F	0.0625 (≈ 0.173 µM)	32 (≈ 88.8 µM)	0.0625 (≈ 0.173 µM)	–
C[C@@H](n1cc(-c2ccc(F)cc2)nn1)[C@](O)(Cn1cncn1)c1ccc(F)cc1F	0.0625 (≈ 0.151 µM)	32 (≈ 77.2 µM)	0.0625 (≈ 0.151 µM)	–
C[C@@H](NC1CC1)[C@](O)(Cn1cncn1)c1ccc(F)cc1F	0.0156 (≈ 0.0506 µM)	1 (≈ 3.24 µM)	0.0156 (≈ 0.0506 µM)	MIC80 (Trichophyton rubrum): 0.0625 µg/mL (≈ 0.203 µM); MIC80 (Nakaseomyces glabratus): 0.0156 µg/mL (≈ 0.0506 µM); MIC80 (Nannizzia gypsea): 0.125 µg/mL (≈ 0.405 µM); MIC80 (Candida albicans [2]): 0.0078 µg/mL (≈ 0.0253 µM); MIC80 (Candida tropicalis): 0.5 µg/mL (≈ 1.62 µM); MIC80 (Candida parapsilosis): 0.25 µg/mL (≈ 0.811 µM); MIC80 (Pichia kudriavzevii): 0.5 µg/mL (≈ 1.62 µM)
C[C@@H](n1cc(-c2ccsc2)nn1)[C@](O)(Cn1cncn1)c1ccc(F)cc1F	0.0625 (≈ 0.155 µM)	4 (≈ 9.94 µM)	0.0625 (≈ 0.155 µM)	–
C[C@@H](n1cc(-c2cccs2)nn1)[C@](O)(Cn1cncn1)c1ccc(F)cc1F	0.0625 (≈ 0.155 µM)	16 (≈ 39.8 µM)	0.0625 (≈ 0.155 µM)	–
Cc1ccc(CN(C2CC2)[C@H](C)[C@](O)(Cn2cncn2)c2ccc(F)cc2F)cc1	5 (≈ 12.1 µM)	> 64	8 (≈ 19.4 µM)	–
Cc1ccc(-c2cn([C@H](C)[C@](O)(Cn3cncn3)c3ccc(F)cc3F)nn2)cc1	0.0625 (≈ 0.152 µM)	> 64	0.125 (≈ 0.305 µM)	–
C[C@@H](n1cc(-c2ccccc2)nn1)[C@](O)(Cn1cncn1)c1ccc(F)cc1F	0.0625 (≈ 0.158 µM)	16 (≈ 40.4 µM)	0.125 (≈ 0.315 µM)	–
CCN[C@H](C)[C@](O)(Cn1cncn1)c1ccc(F)cc1F	0.5 (≈ 1.69 µM)	32 (≈ 108 µM)	0.5 (≈ 1.69 µM)	–
C[C@@H](n1cc(-c2cccc(N)c2)nn1)[C@](O)(Cn1cncn1)c1ccc(F)cc1F	1 (≈ 2.43 µM)	> 64	0.5 (≈ 1.22 µM)	–
OC(Cn1cncn1)(Cn1cncn1)c1ccc(F)cc1F [FLUCONAZOLE]	2 (≈ 6.53 µM)	> 64	1 (≈ 3.27 µM)	MIC80 (Trichophyton rubrum): 1 µg/mL (≈ 3.27 µM); MIC80 (Nakaseomyces glabratus): 1 µg/mL (≈ 3.27 µM); MIC80 (Nannizzia gypsea): 8 µg/mL (≈ 26.1 µM); MIC80 (Candida albicans [2]): 0.25 µg/mL (≈ 0.816 µM); Activity (Candida albicans [3]): Active; MIC80 (Candida tropicalis): 32 µg/mL (≈ 104 µM); MIC80 (Candida parapsilosis): 0.5 µg/mL (≈ 1.63 µM); MIC80 (Pichia kudriavzevii): 32 µg/mL (≈ 104 µM)
C[C@@H](n1cc(-c2cccc(Cl)c2)nn1)[C@](O)(Cn1cncn1)c1ccc(F)cc1F	0.0625 (≈ 0.145 µM)	> 64	0.0625 (≈ 0.145 µM)	–
CCCN[C@H](C)[C@](O)(Cn1cncn1)c1ccc(F)cc1F	0.0625 (≈ 0.201 µM)	8 (≈ 25.8 µM)	0.125 (≈ 0.403 µM)	–
CCCCCN[C@H](C)[C@](O)(Cn1cncn1)c1ccc(F)cc1F	0.125 (≈ 0.369 µM)	4 (≈ 11.8 µM)	0.125 (≈ 0.369 µM)	–
C[C@@H](n1cc(-c2cccc(Br)c2)nn1)[C@](O)(Cn1cncn1)c1ccc(F)cc1F	1 (≈ 2.1 µM)	> 64	0.5 (≈ 1.05 µM)	–
C[C@@H](NC1CCCCC1)[C@](O)(Cn1cncn1)c1ccc(F)cc1F	0.5 (≈ 1.43 µM)	8 (≈ 22.8 µM)	0.5 (≈ 1.43 µM)	–
C[C@@H](NCc1ccc(Br)cc1)[C@](O)(Cn1cncn1)c1ccc(F)cc1F	0.125 (≈ 0.286 µM)	0.5 (≈ 1.14 µM)	0.0156 (≈ 0.0357 µM)	–
C[C@@H](n1cc(-c2ccccc2F)nn1)[C@](O)(Cn1cncn1)c1ccc(F)cc1F	0.125 (≈ 0.302 µM)	32 (≈ 77.2 µM)	0.125 (≈ 0.302 µM)	–
C[C@@H](c1ncncc1F)[C@](O)(Cn1cncn1)c1ccc(F)cc1F [VORICONAZOLE]	0.0312 (≈ 0.0895 µM)	0.25 (≈ 0.716 µM)	0.0312 (≈ 0.0895 µM)	MIC80 (Trichophyton rubrum): 0.125 µg/mL (≈ 0.358 µM); MIC80 (Nakaseomyces glabratus): 0.0312 µg/mL (≈ 0.0895 µM); MIC80 (Nannizzia gypsea): 0.25 µg/mL (≈ 0.716 µM); MIC80 (Candida albicans [2]): 0.0156 µg/mL (≈ 0.0447 µM); MIC80 (Candida tropicalis): 0.25 µg/mL (≈ 0.716 µM); MIC80 (Candida parapsilosis): 0.0312 µg/mL (≈ 0.0895 µM); MIC80 (Pichia kudriavzevii): 0.25 µg/mL (≈ 0.716 µM)
C[C@@H](n1cc(CN)nn1)[C@](O)(Cn1cncn1)c1ccc(F)cc1F	0.25 (≈ 0.716 µM)	> 64	0.25 (≈ 0.716 µM)	–
CCN1CCN([C@H](C)[C@](O)(Cn2cncn2)c2ccc(F)cc2F)CC1	2 (≈ 5.47 µM)	64 (≈ 175 µM)	2 (≈ 5.47 µM)	–
C[C@@H](n1cc(-c2ccncc2)nn1)[C@](O)(Cn1cncn1)c1ccc(F)cc1F	1 (≈ 2.52 µM)	> 64	1 (≈ 2.52 µM)	–
